Data published in ChEMBL document CHEMBL1926589, “2-Anilinonicotinyl linked 2-aminobenzothiazoles and [1,2,4]triazolo[1,5-b] [1,2,4]benzothiadiazine conjugates as potential mitochondrial apoptotic inducers” (Bioorg Med Chem, 2011).
Active and inactive are the calls of the source. The calls are words filed in the database; no cut-off is given here.

Columns and labels:
DU-145 = test: Growth inhibition of human DU145 cells at 10 uM by sulforhodamine B assay; format: functional; conditions: read-out: GI
Method in brief: (§1)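 Single-dose 10 µM screen by sulforhodamine B assay, reported as percent inhibition of cell proliferation. Cells grown in medium with 10% heat-inactivated FBS at 37 °C, 5% CO2, and treated at about 70% confluence or in log phase. Compounds dissolved in DMSO; controls received vehicle (<0.5% v/v).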

A549 = test: Growth inhibition of human A549 cells at 10 uM by sulforhodamine B assay; format: functional; conditions: read-out: GI; method in brief: as §1
CV-1 = test: Growth inhibition of african green monkey CV1 cells after 48 hrs by MTT assay; format: cell-based; conditions: Chlorocebus aethiops, CV-1, 48 h
SW-620 = test: Growth inhibition of human SW620 cells at 10 uM by sulforhodamine B assay; format: functional; conditions: read-out: GI; method in brief: as §1
[1] = Therapeutic ratio of IC50 for african green monkey CV1 cells to IC50 for human HL60 cells; format: ADME, cell-based, HL-60; conditions: CV1 cells and HL60 cells, read-out: Ratio IC50
HL-60 [2] = test: Growth inhibition of human HL60 cells after 48 hrs by MTT assay; format: functional, cell-based; conditions: HL-60, 48 h
SiHa [3] = test: Growth inhibition of human SiHa cells at 10 uM by sulforhodamine B assay; format: functional; conditions: read-out: GI; method in brief: as §1
IMR-32 = test: Growth inhibition of human IMR32 cells at 10 uM by sulforhodamine B assay; format: functional; conditions: read-out: GI; method in brief: as §1
SK-N-SH = test: Growth inhibition of human SK-N-SH cells at 10 uM by sulforhodamine B assay; format: functional; conditions: read-out: GI; method in brief: as §1
HEp-2 = test: Growth inhibition of human Hep2 cells at 10 uM by sulforhodamine B assay; format: functional; conditions: read-out: GI; method in brief: as §1
[4] = Growth inhibition of human 502713 cells at 10 uM by sulforhodamine B assay; format: functional; conditions: read-out: GI; method in brief: as §1
HCT-15 = test: Growth inhibition of human HCT15 cells at 10 uM by sulforhodamine B assay; format: functional; conditions: read-out: GI; method in brief: as §1
SiHa [5] = test: Growth inhibition of human SiHa cells after 48 hrs by MTT assay; format: functional, cell-based
OVCAR-5 = test: Growth inhibition of human OVCAR5 cells at 10 uM by sulforhodamine B assay; format: functional; conditions: read-out: GI; method in brief: as §1
HL-60 [6] = test: Induction of apoptosis in human HL60 cells assessed as late apoptotic cells at 1 uM after 24 hrs using Annexin V-FITC and propidium iodide staining by flow cytometry relative to control; format: functional
Method in brief: (§2)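 HL-60 cells (1 x 10^5 per 1.5 mL) treated 24 h, washed twice in PBS and stained in binding buffer with annexin V-FITC and PI. Flow cytometry with FITC in FL-1 (530 nm) and PI in FL-2 (585 nm), using quadrant statistics: lower right taken as apoptotic, upper right as post-apoptotic necrotic. Representative of three independent experiments.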

HL-60 [7] = test: Induction of apoptosis in human HL60 cells assessed as non-viable necrotic cells at 1 uM after 24 hrs using Annexin V-FITC and propidium iodide staining by flow cytometry relative to control; format: functional; method in brief: as §2
HL-60 [8] = test: Induction of apoptosis in human HL60 cells assessed as early apoptotic cells at 1 uM after 24 hrs using Annexin V-FITC and propidium iodide staining by flow cytometry relative to control; format: functional; method in brief: as §2
HL-60 [9] = test: Induction of NO production in human HL60 cells at 1 uM after 24 hrs using DAF-2DA fluorescent dye based flow cytometric analysis; format: functional, cell-based
Method in brief: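 HL-60 cells (1 x 10^5 per 1.5 mL) preloaded 30 min with 10 µM DAF-2-DA before treatment. After 24 h exposure, cells were washed and read by flow cytometry in FL-1 as NO-positive population. Mean ± SD of three independent experiments.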

SiHa [10] = test: Induction of apoptosis in human SiHa cells assessed as DNA ladder formation at 10 uM after 24 hrs by agarose gel electrophoresis; format: functional, cell-based
Method in brief: (§3)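 Cells treated 24 h, then 2 x 10^6 cells lysed (Triton X-100 buffer, pH 8.0) with RNase at 37 °C for 90 min and proteinase-K at 50 °C for 1 h. DNA phenol/chloroform-extracted and ethanol-precipitated, then run on 1.8% agarose at 50 V for 1.5 h in TAE. Ladders viewed under UV.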

HL-60 [11] = test: Induction of apoptosis in human HL60 cells assessed as caspase3 activation using DEVD-AFC as substrate at 1 uM after 24 hrs by fluorimetry relative to control; format: functional
Method in brief: (§4)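 HL-60 cells (2 x 10^6) treated 24 h, washed and lysed. Caspase-3, -8 and -9 activities in lysates measured fluorometrically with a commercial caspase fluorescent assay kit. Two independent experiments, each in duplicate.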

HL-60 [12] = test: Induction of apoptosis in human HL60 cells assessed as caspase8 activation using IETD-AFC as substrate at 1 uM after 24 hrs by fluorimetry relative to control; format: functional; method in brief: as §4
HL-60 [13] = test: Inhibition of NF-kappaB expression in human HL60 cells at 1 uM after 24 hrs by Western blotting; format: functional, cell-based
Method in brief: (§5)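 HL-60 cells treated 24 h and lysed in RIPA buffer on ice; protein measured by Bradford against a BSA standard. 50 µg resolved by SDS-PAGE and transferred to PVDF, blocked in 5% milk/TBST, then primary antibodies 1:1000 for 2 h and HRP secondary 1:1000 for 1 h. ECL detection with β-actin as loading control; bands quantified by densitometry.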

HeLa = test: Induction of apoptosis in human HeLa cells assessed as DNA ladder formation at 10 uM after 24 hrs by agarose gel electrophoresis; format: functional, cell-based; method in brief: as §3
HL-60 [14] = test: Induction of apoptosis in human HL60 cells assessed as decrease in mitochondrial membrane potential at 1 uM after 24 hrs using rhodamine 123 staining by flow cytometry; format: functional
Method in brief: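 HL-60 cells (1 x 10^5 per 1.5 mL) treated 24 h, then stained with rhodamine-123 (5 µg/mL final) for 1 h. Washed, and propidium iodide (5 µg/mL) added just before reading. FL-1 fluorescence from 10,000 events; percentage of low Rh-123 cells taken as loss of membrane potential. Mean ± SD, n=3.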

HL-60 [15] = test: Cell cycle arrest in human HL60 cells assessed as accumulation at G2/M phase at 1 uM after 24 hrs using propidium iodide staining by flow cytometry; format: functional, cell-based
Method in brief: (§6)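 HL-60 cells (1 x 10^5 per 1.5 mL) treated 24 h, then fixed in 70% cold ethanol at −20 °C overnight. RNase digestion (400 µg/ml) at 37 °C for 45 min, then propidium iodide (10 µg/ml) for 30 min. Flow cytometry on 10,000 events, FL2-A vs FL2-W, with doublet discrimination. Sub-G0 (hypodiploid) peak taken as apoptotic cells. Mean ± SD of three independent experiments.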

HL-60 [16] = test: Induction of apoptosis in human HL60 cells assessed as PARP cleavage at 1 uM after 24 hrs by Western blotting; format: functional, cell-based; method in brief: as §5
HL-60 [17] = test: Induction of apoptosis in human HL60 cells assessed as caspase9 activation using LEHD-AMC as substrate at 1 uM after 24 hrs by fluorimetry relative to control; format: functional; method in brief: as §4
HL-60 [18] = test: Induction of apoptosis in human HL60 cells assessed as DNA ladder formation at 1 uM after 24 hrs by agarose gel electrophoresis; format: functional, cell-based; method in brief: as §3
HL-60 [19] = test: Induction of apoptosis in human HL60 cells assessed as increase of reactive oxygen species level at 1 uM after 24 hrs using DCFH-DA fluorescent dye based flow cytometric analysis relative to control; format: functional
Method in brief: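 HL-60 cells (1 x 10^5 per 1.5 mL) treated 24 h, then loaded with 10 µM H2DCFDA for 30 min at 37 °C. Washed twice in PBS and read in FL-1 (530 nm). Percentage of DCF-positive cells determined; mean ± SD of three experiments.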

HL-60 [20] = test: Cell cycle arrest in human HL60 cells assessed as accumulation at S phase at 1 uM after 24 hrs using propidium iodide staining by flow cytometry; format: functional, cell-based; method in brief: as §6
HL-60 [21] = test: Inhibition of Bcl-2 expression in human HL60 cells at 1 uM after 24 hrs by Western blotting; format: functional, cell-based; method in brief: as §5
HL-60 [22] = test: Cell cycle arrest in human HL60 cells assessed as accumulation at G1 phase at 1 uM after 24 hrs using propidium iodide staining by flow cytometry; format: functional, cell-based; method in brief: as §6
HL-60 [23] = test: Induction of apoptosis in human HL60 cells assessed as DNA ladder formation at 10 uM after 24 hrs by agarose gel electrophoresis; format: functional, cell-based; method in brief: as §3
HL-60 [24] = test: Cell cycle arrest in human HL60 cells assessed as accumulation at sub-G0 phase measuring DNA damage at 1 uM after 24 hrs using propidium iodide staining by flow cytometry (reference value: 1%); format: functional; method in brief: as §6

| SMILES | inhibition of growth at 10 µM (DU-145) [%] | inhibition of growth at 10 µM (A549) [%] | IC50 (CV-1) [µM] | inhibition of growth at 10 µM (SW-620) [%] | selectivity ratio [1] | IC50 (HL-60 [2]) [µM] | inhibition of growth at 10 µM (SiHa [3]) [%] | inhibition of growth at 10 µM (IMR-32) [%] | inhibition of growth at 10 µM (SK-N-SH) [%] | inhibition of growth at 10 µM (HEp-2) [%] | inhibition of growth at 10 µM [4] [%] | inhibition of growth at 10 µM (HCT-15) [%] | IC50 (SiHa [5]) [µM] | inhibition of growth at 10 µM (OVCAR-5) [%] | Activity (HL-60 [6]) [%] | Activity (HL-60 [7]) [%] | Activity (HL-60 [8]) [%] | Activity (HL-60 [9]) | Activity (SiHa [10]) | Activity (HL-60 [11]) | further results |
| --- | --- | --- | --- | --- | --- | --- | --- | --- | --- | --- | --- | --- | --- | --- | --- | --- | --- | --- | --- | --- | --- |
| O=C(Nc1nc2ccc([N+](=O)[O-])cc2s1)c1cccnc1Nc1ccc(Cl)cc1 | 52 | 83 | 0.8 | 65 | 2 | 0.4 | 53 | 45 | 48 | 69 | 63 | 66 | > 50 | 26 |  |  |  |  |  |  |  |
| CC[C@@]1(O)C(=O)OCc2c1cc1n(c2=O)Cc2cc3ccccc3nc2-1 [CAMPTOTHECIN] |  |  |  |  |  |  |  |  |  |  |  |  |  |  | 11 | 52 | 17 |  |  |  |  |
| O=C(Nc1nc2ccc([N+](=O)[O-])cc2s1)c1cccnc1Nc1ccccc1 | 52 | 31 | 70 | 65 | 120 | 0.58 | 53 | 45 | 48 | 26 | 63 | 66 | 28 | 50 | 7 | 42 | 13 | inactive | inactive | inactive | Activity (HL-60 [12]): inactive; inhibition (HL-60 [13]): inactive; Activity (HeLa): inactive; Activity (HL-60 [14]): Active; Activity (HL-60 [15]): inactive; Activity (HL-60 [16]): Active; Activity (HL-60 [17]): inactive; Activity (HL-60 [18]): Active; Activity (HL-60 [19]): 31%; Activity (HL-60 [20]): inactive; inhibition (HL-60 [21]): inactive; Activity (HL-60 [22]): inactive; Activity (HL-60 [23]): Active; Activity (HL-60 [24]): 24% |
| COc1ccc(Nc2ncccc2C(=O)Nc2nc3ccc([N+](=O)[O-])cc3s2)cc1 | 32 | 3 | 10 | 64 | 14 | 0.7 | 66 | 55 | 64 | 5 | 59 | 47 | 28 | 52 | 3 | 14 | 7 | inactive | inactive | inactive | Activity (HL-60 [12]): inactive; inhibition (HL-60 [13]): inactive; Activity (HeLa): inactive; Activity (HL-60 [15]): inactive; Activity (HL-60 [16]): Active; Activity (HL-60 [17]): inactive; Activity (HL-60 [18]): Active; Activity (HL-60 [19]): 44%; Activity (HL-60 [20]): inactive; inhibition (HL-60 [21]): inactive; Activity (HL-60 [22]): inactive; Activity (HL-60 [23]): Active; Activity (HL-60 [24]): 22% |
| O=S1(=O)c2ccccc2N(c2ccccc2)c2nc(-c3cccnc3Nc3ccc(Cl)cc3)nn21 | 6 | 46 |  | 68 |  |  | 30 | 31 | 27 | 57 | 18 | 0 |  | 1 |  |  |  |  |  |  |  |
